Data from ChEMBL document CHEMBL1153447, “Synthesis, cytotoxic and combined cDDP activity of new stable curcumin derivatives” (Bioorg Med Chem, 2009).

Tests used:
2008 [1] = experiment: Cytotoxicity against cisplatin-sensitive human 2008 cells after 72 hrs by crystal violet dye assay; format: functional, cell-based; settings: Homo sapiens, 2008, 72 h
How it was run: (§1)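 2008 ovarian carcinoma cells or the cisplatin-resistant C13* subline, grown in RPMI 1640 with 10% heat-inactivated FBS and gentamycin, 5% CO2, 37 °C, mycoplasma-negative. Seeded 4 × 10^4 cells/well, exposed 24 h later to compound for 3 days. Crystal violet stain solubilized in acidic isopropanol, absorbance read at 540 nm versus untreated controls. IC50 taken from dose–response curves. Mean of three experiments run in duplicate.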

2008 [2] = experiment: Cytotoxicity against cisplatin-sensitive human 2008 cells at 750 uM after 72 hrs by crystal violet dye assay; format: functional; how it was run: as §1
[3] = Cytotoxicity against cisplatin-resistant human C13 cells at 750 uM after 72 hrs by crystal violet dye assay; format: functional; how it was run: as §1
[4] = Cytotoxicity against african green monkey Vero cells assessed as cell survival at 750 uM after 72 hrs by crystal violet dye assay; format: cell-based; settings: chlorocebus sabaeus, read-out: Activity
How it was run: (§2)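 Vero cells (African green monkey kidney) grown in MEM with 10% heat-inactivated fetal calf serum, penicillin G and streptomycin, 5% CO2, 37 °C. Seeded 4 × 10^4 cells/well, exposed 24 h later to compound for 3 days. Methanol-fixed, crystal violet-stained, dye solubilized in acidic isopropanol, absorbance read at 540 nm. Cytotoxicity is calculated against untreated controls. Mean of three experiments run in duplicate.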

2008 [5] = experiment: Resistant factor, ratio of IC50 for cisplatin-resistant human C13 cells to IC50 for cisplatin-sensitive human 2008 cells; format: functional
How it was run: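 RF^I is the IC50 in C13* cells divided by the IC50 in parental 2008 cells. Both IC50s come from a 3-day crystal violet dose–response assay, read at 540 nm.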

[6] = Cytotoxicity against cisplatin-resistant human C13 cells after 72 hrs by crystal violet dye assay; format: functional, cell-based; settings: C13, 72 h; how it was run: as §1
[7] = Cytotoxicity against african green monkey Vero cells assessed as inhibition of growth at 750 uM after 72 hrs by crystal violet dye assay; format: cell-based; settings: chlorocebus sabaeus, read-out: Activity; how it was run: as §2
Vero [8] = experiment: Cytotoxicity against african green monkey Vero cells after 72 hrs by crystal violet dye assay; format: cell-based; settings: Chlorocebus sabaeus; how it was run: as §2
Vero [9] = experiment: Resistance factor, ratio of IC50 for african green monkey Vero cells to IC50 for cisplatin-resistant human C13 cells
How it was run: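 RF^II is the IC50 in Vero cells divided by the IC50 in C13* cells. Each IC50 comes from a 3-day crystal violet dose–response assay, read at 540 nm.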

2008 [10] = experiment: Cytotoxicity against cisplatin-sensitive human 2008 cells at 10 uM after 72 hrs by crystal violet dye assay; format: functional; how it was run: as §1
[11] = Cytotoxicity against cisplatin-resistant human C13 cells at 10 uM after 72 hrs by crystal violet dye assay; format: functional; how it was run: as §1
Vero [12] = experiment: Cytotoxicity against african green monkey Vero cells at 5 uM after 72 hrs by crystal violet dye assay; format: cell-based; settings: chlorocebus sabaeus; how it was run: as §2
Vero [13] = experiment: Cytotoxicity against african green monkey Vero cells at 10 uM after 72 hrs by crystal violet dye assay; format: cell-based; settings: chlorocebus sabaeus; how it was run: as §2

Row | SMILES | IC50 2008 [1] | Activity 2008 [2] | Activity [3] | viability at 72 h, 750 µM [4] | Ratio IC50 2008 [5] | IC50 [6] | inhibition at 72 h, 750 µM [7] | IC50 (Vero [8]) | Ratio IC50 (Vero [9]) | Activity 2008 [10] | Activity [11] | Activity (Vero [12]) | Activity (Vero [13])
1 | O=C(/C=C/c1ccc(O[C@@H]2O[C@H](CO)[C@@H](O)[C@H](O)[C@H]2O)c(O)c1)CC(=O)/C=C/c1ccc(O[C@@H]2O[C@H](CO)[C@@H](O)[C@H](O)[C@H]2O)c(O)c1 | 480 µM | 70% | 15% | 80% | >2 |  |  |  |  |  |  |  | 
2 | COc1cc(/C=C/C(=O)CC(=O)/C=C/c2ccc(O[C@@H]3O[C@H](CO)[C@@H](O)[C@H](O)[C@H]3O)c(OC)c2)ccc1O[C@@H]1O[C@H](CO)[C@@H](O)[C@H](O)[C@H]1O | 220 µM |  |  |  | 3.8 | 840 µM | 20% |  |  |  |  |  | 
3 | O=C(/C=C/c1ccc(O[C@@H]2O[C@H](CO)[C@@H](O)[C@H](O)[C@H]2O)cc1)CC(=O)/C=C/c1ccc(O[C@@H]2O[C@H](CO)[C@@H](O)[C@H](O)[C@H]2O)cc1 | 22 µM |  |  |  | 3.8 | 83 µM |  | 330 µM | 3.97 |  |  |  | 
4 | COc1cc(/C=C/C(=O)CC(=O)/C=C/c2ccc(O)c(OC)c2)ccc1O [CURCUMIN] | 5 µM |  |  |  | 3.4 | 17 µM |  | 22 µM | 1.3 | 90% | 45% | 10% | 25%
